Assay results taken from ChEMBL document CHEMBL1146487, “New cytotoxic clerodane diterpenoids from the leaves and twigs of Casearia membranacea” (J Nat Prod, 2004).

Columns and labels:
[1] = Cytotoxicity against human Hep3B cells after 48 hrs by SRB assay; format: functional, cell-based, Hep 3B2
Procedure, shortened: (§1)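 Cells seeded in RPMI 1640 with 5% FBS at 37 °C, 5% CO2. A time-zero plate set fixed with TCA at 24 h. Drug added, then 48 h further incubation. Cold-TCA fixation, 0.4% w/v SRB in 1% acetic acid for 10 min, acetic acid washes, dye dissolved in 10 mM Tris base, A515 read. IC50 = concentration giving 50% absorbance reduction versus untreated cells.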

PC-3 = assay: Cytotoxicity against human PC3 cells after 48 hrs by SRB assay; format: functional, cell-based; details: PC-3, 48 h; procedure, shortened: as §1

In the case of `CC(=O)O[C@H]1C(=O)[C@@]2(C)[C@H]([C@H](OC(=O)c3ccccc3)[C@]3(O)C[C@H](OC(=O)[C@H](O)[C@@H](NC(=O)c4ccccc4)c4ccccc4)C(C)=C1C3(C)C)[C@]1(OC(C)=O)CO[C@@H]1C[C@@H]2O` [PACLITAXEL], the IC50 [1] is reported as 31 nM and the IC50 (PC-3) is reported as 16 nM.
Compound `C=CC(=C)CC[C@]1(C)[C@H]2C[C@H](OC(=O)C(C)CC)C=C3[C@H](OC(=O)CCC)O[C@H](OC(C)=O)[C@@]32[C@H](O)C[C@@H]1C` (relative stereo) [CASEAMEMBRIN A] has an IC50 [1] of 2300 nM and an IC50 (PC-3) of 1500 nM.
`C=CC(=C)CC[C@]1(C)[C@H]2C[C@H](OC(=O)C(C)CC)C=C3[C@H](OC(=O)CCC)O[C@H](OC(C)=O)[C@@]32[C@H](OC(C)=O)[C@H](OC(C)=O)[C@@H]1C` (stereo not given in full) showed an IC50 [1] of 16800 nM and an IC50 (PC-3) of 12800 nM.
Compound `C=CC(=C)CC[C@]1(C)[C@H]2C[C@H](OC(=O)C(C)CC)C=C3[C@H](OC(=O)CCC)O[C@H](OC(C)=O)[C@@]32[C@H](O)[C@H](O)[C@@H]1C` (relative stereo) [CASEAMEMBRIN C] has an IC50 [1] of 800 nM and an IC50 (PC-3) of 600 nM.
Compound `C=CC(=C)CC[C@]1(C)[C@H]2C[C@H](OC(=O)C(C)CC)C=C3[C@H](OC(C)=O)O[C@H](OC(C)=O)[C@@]32[C@H](OC(=O)c2cccnc2)C[C@@H]1C` (stereo not given in full) has an IC50 [1] of 10800 nM and an IC50 (PC-3) of 13000 nM.
Compound `C=CC(=C)CC[C@]1(C)[C@H]2C[C@H](OC(=O)C(C)CC)C=C(C=O)[C@@]2(C=O)[C@H](O)C[C@@H]1C` (relative stereo) [CASEAMEMBRIN F] has an IC50 [1] of 14700 nM and an IC50 (PC-3) of 3000 nM.
Compound `C=CC(=C)CC[C@]1(C)[C@H]2C[C@H](OC(=O)C(C)CC)C=C3[C@H](OC)O[C@H](OC(C)=O)[C@@]32[C@H](O)C[C@@H]1C` (relative stereo) [CASEAMEMBRIN B] has an IC50 [1] of 18000 nM and an IC50 (PC-3) of 22200 nM.
For `C=CC(=C)CC[C@]1(C)[C@H]2C[C@H](OC(=O)C(C)CC)C=C3[C@H](OC(C)=O)O[C@H](OC(C)=O)[C@@]32[C@H](O)C[C@@H]1C` (relative stereo), the IC50 [1] was 2400 nM and the IC50 (PC-3) was 1800 nM.
Work on `C=CC(=C)CC[C@]1(C)[C@H]2C[C@@H](OC(=O)C(C)CC)C=C3[C@H](OC(C)=O)O[C@H](OC(C)=O)[C@@]32[C@H](O)C[C@@H]1C` (relative stereo) [CASEAMEMBRIN E] yielded an IC50 [1] of 2600 nM and an IC50 (PC-3) of 2900 nM.
`C=CC(=C)CC[C@]1(C)[C@H]2C[C@H](OC(=O)C(C)CC)C=C3[C@H](OC(=O)CCC)O[C@H](OC(C)=O)[C@@]32[C@H](O)[C@H](OC(C)=O)[C@@H]1C` (relative stereo) [CASEAMEMBRIN D] showed an IC50 [1] of 1900 nM and an IC50 (PC-3) of 2400 nM.
